Experimental data published in ChEMBL document CHEMBL1158610, “5-arylamino-1,2,4-triazin-6(1H)-one CRF1 receptor antagonists” (Bioorg Med Chem Lett, 2010).

What follows are molecules tested against T1, Corticotropin-releasing factor receptor 1 (Rattus norvegicus, UniProt P35353) (assay: Displacement of [125I]Tyr-ovine CRF from rat CRF1 receptor).
T1 sequence (P35353 whole entry): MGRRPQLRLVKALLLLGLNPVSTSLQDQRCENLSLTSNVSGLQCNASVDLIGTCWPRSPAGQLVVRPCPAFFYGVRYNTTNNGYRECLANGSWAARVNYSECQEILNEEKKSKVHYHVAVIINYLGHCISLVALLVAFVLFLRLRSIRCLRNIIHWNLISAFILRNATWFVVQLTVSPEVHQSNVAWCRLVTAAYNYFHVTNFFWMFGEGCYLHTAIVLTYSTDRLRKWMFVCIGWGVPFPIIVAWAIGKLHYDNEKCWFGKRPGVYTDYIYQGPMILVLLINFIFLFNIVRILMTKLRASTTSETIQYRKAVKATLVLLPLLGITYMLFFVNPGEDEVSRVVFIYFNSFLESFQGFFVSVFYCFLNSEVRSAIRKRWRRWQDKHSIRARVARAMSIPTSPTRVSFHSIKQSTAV
Method in brief: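 Rat frontal cortex homogenate; inhibition of specific [¹²⁵I]Tyr-ovine-CRF binding measured across a titration of test compound to give IC50. Values are means of three experiments, with standard deviation.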

Row | IC50 [nM] | Compound
1 | 6.3 | COCC(C1CC1)n1nc(C)nc(Nc2c(Cl)cc(OC)cc2Cl)c1=O (configuration not stated)
2 | 7.2 | Cc1nc(Nc2c(Cl)cc(OC(F)F)cc2Cl)c(=O)n([C@@H](C)C2CC2)n1
3 | 23 | CCOc1ccc(Nc2nc(C)nn([C@@H](C)C3CC3)c2=O)c(C(F)(F)F)n1
4 | 5 | COc1cc(C)c(Nc2nc(C)nn(C(C)C3CC3)c2=O)cc1C (configuration not stated)
5 | 23 | COC[C@@H](C1CC1)n1nc(C)nc(Nc2c(Cl)cc(OC(F)F)cc2Cl)c1=O
6 | 94 | COc1cc(Nc2nc(C)nn(C(C)C3CC3)c2=O)c(C)cc1C#N (configuration not stated)
7 | 6.5 | COC[C@H](C1CC1)n1nc(C)nc(Nc2cc(C)c(OC(F)F)nc2C)c1=O
8 | 39 | Cc1nc(Nc2c(Cl)cc(OC(F)(F)F)cc2Cl)c(=O)n(C(C)C2CC2)n1 (configuration not stated)
9 | 33 | Cc1nc(Nc2c(C)cc(Cl)cc2Cl)c(=O)n(C(C)C2CC2)n1 (configuration not stated)
10 | 8.3 | COc1cc(Cl)c(Nc2nc(C)nn([C@H](C)C3CC3)c2=O)c(Cl)c1
11 | 0.89 | CCC(C1CC1)n1nc(C)nc(Nc2cc(C)c(OC)cc2C)c1=O (configuration not stated)
12 | 7.2 | COC[C@H](C1CC1)n1nc(C)nc(Nc2c(Cl)cc(OC)cc2Cl)c1=O
13 | 2.3 | COC[C@@H](C1CC1)n1nc(C)nc(Nc2ccc(OC)nc2C(F)(F)F)c1=O
14 | 51 | COCC(C1CC1)n1nc(C)nc(Nc2c(C)cc(OC)cc2C)c1=O (configuration not stated)
15 | 6.7 | COc1ccc(Nc2nc(C)nn(C(C)C3CC3)c2=O)c(C(F)(F)F)n1 (configuration not stated)
16 | 3.7 | COCC(C1CC1)n1nc(C)nc(Nc2ccc(OC)nc2C(F)(F)F)c1=O (configuration not stated)
17 | 12 | CCOc1ccc(Nc2nc(C)nn(C(C)C3CC3)c2=O)c(C(F)(F)F)n1 (configuration not stated)
18 | 3.6 | CCOc1ccc(Nc2nc(C)nn(C(CC)C3CC3)c2=O)c(C(F)(F)F)n1 (configuration not stated)
19 | 9.9 | Cc1nc(Nc2c(Cl)cc(OC(F)F)cc2Cl)c(=O)n(C(C)C2CC2)n1 (configuration not stated)

Row | IC50 [nM] | Compound
20 | 13 | CCC(C1CC1)n1nc(C)nc(Nc2cc(OC)c(C#N)cc2C)c1=O (configuration not stated)
21 | 3.5 | COc1ccc(Nc2nc(C)nn([C@H](C)C3CC3)c2=O)c(C(F)(F)F)n1
22 | 15 | COC[C@H](C1CC1)n1nc(C)nc(Nc2ccc(OC)nc2C(F)(F)F)c1=O
23 | 11 | COCC(C1CC1)n1nc(C)nc(Nc2c(Cl)cc(OC(F)(F)F)cc2Cl)c1=O (configuration not stated)
24 | 12 | COc1ccc(Nc2nc(C)nn([C@@H](C)C3CC3)c2=O)c(C(F)(F)F)n1
25 | 3 | CCOc1ccc(Nc2nc(C)nn(C(COC)C3CC3)c2=O)c(C(F)(F)F)n1 (configuration not stated)
26 | 2.1 | CCC(C1CC1)n1nc(C)nc(Nc2c(Cl)cc(OC(F)F)cc2Cl)c1=O (configuration not stated)
27 | 69 | COC[C@@H](C1CC1)n1nc(C)nc(Nc2c(Cl)cc(OC)cc2Cl)c1=O
28 | 14 | Cc1nc(Nc2c(Cl)cc(C(F)(F)F)cc2Cl)c(=O)n(C(C)C2CC2)n1 (configuration not stated)
29 | 2.7 | CCC(C1CC1)n1nc(C)nc(Nc2cc(C)c(OC)nc2C(F)(F)F)c1=O (configuration not stated)
30 | 7.5 | COc1cc(Cl)c(Nc2nc(C)nn([C@@H](C)C3CC3)c2=O)c(Cl)c1
31 | 20 | COCC(C1CC1)n1nc(C)nc(Nc2cc(C)c(OC)nc2C)c1=O (configuration not stated)
32 | 15 | COc1cc(Cl)c(Nc2nc(C)nn(C(C)C3CC3)c2=O)c(Cl)c1 (configuration not stated)
33 | 6.3 | CCC(C1CC1)n1nc(C)nc(Nc2c(Cl)cc(C(F)(F)F)cc2Cl)c1=O (configuration not stated)
34 | 9.3 | CCC(C1CC1)n1nc(C)nc(Nc2cc(C)c(C#N)cc2C)c1=O (configuration not stated)
35 | 260 | Cc1nc(Nc2c(Cl)cc(C(F)(F)F)nc2Cl)c(=O)n(C(C)C2CC2)n1 (configuration not stated)
36 | 270 | Cc1nc(Nc2cc(Cl)c(C#N)cc2Cl)c(=O)n(C(C)C2CC2)n1 (configuration not stated)
37 | 6.3 | COCC(C1CC1)n1nc(C)nc(Nc2c(Cl)cc(OC(F)F)cc2Cl)c1=O (configuration not stated)
38 | 13 | Cc1nc(Nc2c(Cl)cc(OC(F)F)cc2Cl)c(=O)n([C@H](C)C2CC2)n1

Row | IC50 [nM] | Compound
39 | 26 | COc1nc(C)c(Nc2nc(C)nn(C(C)C3CC3)c2=O)cc1C (configuration not stated)
40 | 2.4 | CCOc1ccc(Nc2nc(C)nn([C@@H](COC)C3CC3)c2=O)c(C(F)(F)F)n1
41 | 19 | Cc1cc(C)c(Nc2nc(C)nn(C(C)C3CC3)c2=O)c(C)c1 (configuration not stated)
42 | 3300 | Cc1nc(Nc2cc(C(F)(F)F)c(C#N)cc2Cl)c(=O)n(C(C)C2CC2)n1 (configuration not stated)
43 | 60 | Cc1nc(Nc2cc(C)c(C#N)cc2C)c(=O)n(C(C)C2CC2)n1 (configuration not stated)
44 | 3.7 | CCC(C1CC1)n1nc(C)nc(Nc2ccc(OC)nc2C(F)(F)F)c1=O (configuration not stated)
45 | 6.5 | CCC(C1CC1)n1nc(C)nc(Nc2cc(C)c(OC)nc2C)c1=O (configuration not stated)
46 | 8.6 | CCOc1ccc(Nc2nc(C)nn([C@H](C)C3CC3)c2=O)c(C(F)(F)F)n1
47 | 27 | CCOc1ccc(Nc2nc(C)nn([C@H](COC)C3CC3)c2=O)c(C(F)(F)F)n1
48 | 4.4 | COC[C@H](C1CC1)n1nc(C)nc(Nc2c(Cl)cc(OC(F)F)cc2Cl)c1=O
49 | 20 | Cc1nc(Nc2c(Cl)cc(S(C)(=O)=O)cc2Cl)c(=O)n(C(C)C2CC2)n1 (configuration not stated)
50 | 68 | COc1cc(C)c(Nc2nc(C)nn(C(C)C3CC3)c2=O)c(C)c1 (configuration not stated)
51 | 1100 | COc1nc(C)c(Nc2nc(C)nn(C(C)C3CC3)c2=O)c(OC)n1 (configuration not stated)
52 | 11 | COCC(C1CC1)n1nc(C)nc(Nc2c(Cl)cc(C(F)(F)F)cc2Cl)c1=O (configuration not stated)
53 | 28 | CCOc1cc(C)c(Nc2nc(C)nn(C(C)C3CC3)c2=O)cc1C (configuration not stated)
54 | 1.1 | COCC(C1CC1)n1nc(C)nc(Nc2cc(C)c(OC(F)F)nc2C)c1=O (configuration not stated)
55 | 10 | Cc1nc(Nc2c(Cl)cc(C#N)c(Cl)c2Cl)c(=O)n(C(C)C2CC2)n1 (configuration not stated)
56 | 1.1 | COC[C@@H](C1CC1)n1nc(C)nc(Nc2cc(C)c(OC(F)F)nc2C)c1=O

These molecules were tested on Liver microsomes (assay: Metabolic stability in human liver microsome assessed as compound remaining).
Format: ADME

Row | Stability [%] | Compound
57 | 85 | COc1ccc(Nc2nc(C)nn([C@H](C)C3CC3)c2=O)c(C(F)(F)F)n1
58 | 71 | Cc1cn([C@H](C)C2CC2)c(=O)c(Nc2c(Cl)cc(OC(F)F)cc2Cl)n1

Each molecule was assayed against T2, Corticotropin-releasing factor receptor 1 (Rattus norvegicus) (UniProt P35353) (assay: Displacement of [125]sauvagin from CRF1 receptor in rat parietal cortex).
T2 sequence (whole entry): T1 sequence (P35353 whole entry)

Row | Activity [%] | Compound
59 | 64 | CCC(C1CC1)n1nc(C)nc(Nc2cc(C)c(OC)cc2C)c1=O (configuration not stated)
60 | 46 | CCOc1ccc(Nc2nc(C)nn(C(COC)C3CC3)c2=O)c(C(F)(F)F)n1 (configuration not stated)

The molecules below were run on Liver microsomes (assay: Metabolic stability in rat liver microsome assessed as compound remaining).
Format: ADME

Row | Stability [%] | Compound
61 | 37 | COc1ccc(Nc2nc(C)nn([C@H](C)C3CC3)c2=O)c(C(F)(F)F)n1
62 | 12 | Cc1cn([C@H](C)C2CC2)c(=O)c(Nc2c(Cl)cc(OC(F)F)cc2Cl)n1
